Experimental data taken from ChEMBL document CHEMBL1141106, “Synthesis, binding affinity at glutamic acid receptors, neuroprotective effects, and molecular modeling investigation of novel dihydroisoxazole amino acids” (J Med Chem, 2005).

What was measured:
[1] = target: Glutamate NMDA receptor; test: In vitro binding affinity for NMDA receptor using [3H]-CGP- 39653; type: protein-complex assay, Rattus norvegicus
Method in brief: (§1)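 Displacement binding to rat cortical membranes. Bound radioactivity was counted by scintillation. IC50 came from nonlinear regression with a Hill-coefficient inhibition equation on percent of total specific binding. Mean ± SEM of at least three independent experiments.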

[2] = target: Glutamate receptor ionotropic, AMPA (Rattus norvegicus, UniProt P19490+P19491+P19492+P19493); test: In vitro inhibitory concentration against AMPA receptor using [3H]AMPA; type: protein-complex assay
Method in brief: as §1, with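 “membranes. Radioligands: NMDA site 2 nM [3H]CGP 39653; AMPA site 5 nM [3H]AMPA; KA site 5 nM [3H]KA without CaCl2.” for “membranes.”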

[3] = target: Glutamate receptor ionotropic, kainate; test: In vitro inhibitory concentration against KA receptor using [3H]KA; type: protein-complex assay, Rattus norvegicus
Method in brief: as §1, with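 “membranes. Radioligands: NMDA site 2 nM [3H]CGP 39653; AMPA site 5 nM [3H]AMPA; KA site 5 nM [3H]KA without CaCl2.” for “membranes.”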

[4] = target: T1, Metabotropic glutamate receptor 4 (Rattus norvegicus, UniProt P31423); test: Binding affinity for mGluR4 receptor expressed in CHO cells; type: cell-based
[5] = target: T2, Metabotropic glutamate receptor 2 (Rattus norvegicus, UniProt P31421); test: Effective concentration against mGluR2 receptor expressed in CHO cells; type: cell-based
Method in brief: (§2)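 CHO cell lines stably expressing rat mGluR1a, mGluR2 or mGluR4a. Functional second-messenger read-out: intracellular calcium for mGluR1, cyclic AMP levels for mGluR2 and mGluR4. Values are mean ± SEM of at least three independent experiments.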

[6] = target: T1, Metabotropic glutamate receptor 4; test: Effective concentration against mGluR4 receptor expressed in CHO cells; type: cell-based; method in brief: as §2
[7] = target: T3, Metabotropic glutamate receptor 1 (Rattus norvegicus, UniProt P23385); test: Binding affinity for mGluR1 receptor expressed in CHO cells; type: cell-based
[8] = target: Metabotropic glutamate receptor 4 (Rattus norvegicus) (UniProt P31423); test: Binding affinity for mGluR4 receptor expressed in CHO cells; weak
[9] = target: T2, Metabotropic glutamate receptor 2; test: Binding affinity for mGluR2 receptor expressed in CHO cells; type: cell-based
[10] = target: T3, Metabotropic glutamate receptor 1; test: Effective concentration against mGluR1 receptor expressed in CHO cells; type: cell-based; method in brief: as §2
[11] = target: T2, Metabotropic glutamate receptor 2; test: Effective concentration against mGluR2 receptor expressed in CHO cells; weak; type: cell-based; method in brief: as §2
[12] = Inhibition of 10 uM NMDA induced electrophysiological response in rat cortical wedge preparation

T2 sequence (P31421 whole entry): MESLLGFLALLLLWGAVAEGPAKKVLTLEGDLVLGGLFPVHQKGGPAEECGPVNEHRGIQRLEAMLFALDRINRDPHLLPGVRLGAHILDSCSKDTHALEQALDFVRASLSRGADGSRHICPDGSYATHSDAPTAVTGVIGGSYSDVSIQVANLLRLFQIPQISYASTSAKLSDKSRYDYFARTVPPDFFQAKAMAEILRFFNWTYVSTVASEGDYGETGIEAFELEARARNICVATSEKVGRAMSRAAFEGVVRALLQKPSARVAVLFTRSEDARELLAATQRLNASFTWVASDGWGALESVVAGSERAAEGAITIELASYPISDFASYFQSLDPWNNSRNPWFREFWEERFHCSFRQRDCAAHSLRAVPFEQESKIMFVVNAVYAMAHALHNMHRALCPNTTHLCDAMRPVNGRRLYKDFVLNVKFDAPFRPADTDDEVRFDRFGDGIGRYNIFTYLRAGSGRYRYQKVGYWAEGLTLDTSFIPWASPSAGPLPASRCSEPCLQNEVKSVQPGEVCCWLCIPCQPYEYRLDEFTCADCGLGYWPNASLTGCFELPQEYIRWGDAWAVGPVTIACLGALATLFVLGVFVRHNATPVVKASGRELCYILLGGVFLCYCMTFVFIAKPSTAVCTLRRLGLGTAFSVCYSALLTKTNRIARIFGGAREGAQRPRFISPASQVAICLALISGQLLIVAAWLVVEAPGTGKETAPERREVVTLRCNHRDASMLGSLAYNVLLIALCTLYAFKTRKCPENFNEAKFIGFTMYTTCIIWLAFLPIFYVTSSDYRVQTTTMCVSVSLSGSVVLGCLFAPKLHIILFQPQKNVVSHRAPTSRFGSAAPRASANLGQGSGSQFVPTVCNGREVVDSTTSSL
T1 sequence (P31423 whole entry): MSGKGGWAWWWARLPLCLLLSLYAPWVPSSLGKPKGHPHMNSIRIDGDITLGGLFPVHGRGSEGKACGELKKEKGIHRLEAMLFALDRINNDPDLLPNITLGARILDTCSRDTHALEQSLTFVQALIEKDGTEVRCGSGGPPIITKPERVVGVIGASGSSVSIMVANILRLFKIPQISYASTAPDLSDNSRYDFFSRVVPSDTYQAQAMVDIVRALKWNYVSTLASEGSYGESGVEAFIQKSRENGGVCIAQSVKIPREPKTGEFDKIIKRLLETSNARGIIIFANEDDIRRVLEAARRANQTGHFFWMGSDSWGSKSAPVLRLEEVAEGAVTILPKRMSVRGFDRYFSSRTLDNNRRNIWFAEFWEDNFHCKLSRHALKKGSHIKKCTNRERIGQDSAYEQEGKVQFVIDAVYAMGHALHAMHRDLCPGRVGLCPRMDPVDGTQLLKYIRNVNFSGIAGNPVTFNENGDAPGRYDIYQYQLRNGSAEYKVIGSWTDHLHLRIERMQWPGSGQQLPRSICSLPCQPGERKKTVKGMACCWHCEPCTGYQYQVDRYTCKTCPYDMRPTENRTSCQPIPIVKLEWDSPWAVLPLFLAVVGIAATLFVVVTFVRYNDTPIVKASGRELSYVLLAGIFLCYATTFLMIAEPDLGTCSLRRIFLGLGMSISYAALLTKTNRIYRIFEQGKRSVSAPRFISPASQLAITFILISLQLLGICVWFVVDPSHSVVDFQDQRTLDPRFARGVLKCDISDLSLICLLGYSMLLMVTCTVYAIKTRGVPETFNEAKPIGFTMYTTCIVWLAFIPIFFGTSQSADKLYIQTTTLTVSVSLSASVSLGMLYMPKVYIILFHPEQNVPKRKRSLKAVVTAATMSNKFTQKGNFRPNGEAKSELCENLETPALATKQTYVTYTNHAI
T3 sequence (P23385 whole entry): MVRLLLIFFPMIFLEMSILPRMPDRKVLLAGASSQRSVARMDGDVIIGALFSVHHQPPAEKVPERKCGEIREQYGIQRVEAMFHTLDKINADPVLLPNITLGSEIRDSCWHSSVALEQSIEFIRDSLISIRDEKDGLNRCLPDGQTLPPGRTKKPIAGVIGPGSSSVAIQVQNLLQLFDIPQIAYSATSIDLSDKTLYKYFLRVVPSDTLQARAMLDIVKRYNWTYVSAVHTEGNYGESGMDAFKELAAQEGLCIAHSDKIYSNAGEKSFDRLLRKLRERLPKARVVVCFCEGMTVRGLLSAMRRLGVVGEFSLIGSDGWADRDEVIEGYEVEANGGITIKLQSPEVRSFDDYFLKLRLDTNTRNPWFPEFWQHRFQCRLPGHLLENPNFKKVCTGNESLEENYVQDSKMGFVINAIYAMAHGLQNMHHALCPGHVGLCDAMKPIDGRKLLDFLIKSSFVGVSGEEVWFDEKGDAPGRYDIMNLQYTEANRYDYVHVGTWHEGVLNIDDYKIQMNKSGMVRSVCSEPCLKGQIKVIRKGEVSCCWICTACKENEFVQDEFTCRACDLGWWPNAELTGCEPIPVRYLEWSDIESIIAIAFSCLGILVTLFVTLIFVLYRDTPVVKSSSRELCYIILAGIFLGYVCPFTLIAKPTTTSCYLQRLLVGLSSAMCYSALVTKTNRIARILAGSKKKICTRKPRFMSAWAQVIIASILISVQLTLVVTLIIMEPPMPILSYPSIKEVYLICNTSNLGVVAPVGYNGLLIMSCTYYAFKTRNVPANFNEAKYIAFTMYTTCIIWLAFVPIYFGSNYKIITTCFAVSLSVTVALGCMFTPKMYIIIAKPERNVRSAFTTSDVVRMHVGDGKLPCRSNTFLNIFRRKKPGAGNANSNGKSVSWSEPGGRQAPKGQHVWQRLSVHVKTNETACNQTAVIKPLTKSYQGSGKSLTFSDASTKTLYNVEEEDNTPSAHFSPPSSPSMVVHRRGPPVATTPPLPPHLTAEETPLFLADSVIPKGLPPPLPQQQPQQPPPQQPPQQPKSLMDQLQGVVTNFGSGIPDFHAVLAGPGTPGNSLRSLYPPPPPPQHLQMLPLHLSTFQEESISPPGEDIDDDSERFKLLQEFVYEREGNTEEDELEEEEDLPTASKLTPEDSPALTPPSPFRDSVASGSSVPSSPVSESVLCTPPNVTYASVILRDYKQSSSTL
Metabotropic glutamate receptor 4 (Rattus norvegicus), sequence (P31423 whole entry, looked up): as the sequence (P31423 whole entry) above

SMILES	Ki [1] [µM]	IC50 [2] [µM]	IC50 [3] [µM]	Ki [4] [µM]	EC50 [5] [µM]	EC50 [6] [µM]	Ki [7] [µM]	also measured
N[C@]1(C(=O)O)C[C@@H]2C(C(=O)O)=NO[C@@H]2C1				> 1000	9.1	> 1000	33	Ki [8]: weak
N[C@@H](C[C@H]1CC(C(=O)O)=NO1)C(=O)O		> 100	> 100					
N[C@]1(C(=O)O)C[C@@H]2ON=C(C(=O)O)[C@@H]2C1					> 1000		> 1000	Ki [9]: > 1000 µM; EC50 [10]: > 1000 µM
N[C@@]1(C(=O)O)C[C@@H]2ON=C(C(=O)O)[C@@H]2C1	47							EC50 [11]: Not Active
NC1(C(=O)O)CC2ON=C(C(=O)O)C2C1 (racemic; form 2)	> 100				16		27	Ki ([4]; cho): > 1000 µM; EC50 ([6]; cho): > 1000 µM

More lines, main results first:

Ki [1] [µM]	IC50 [2] [µM]	IC50 [3] [µM]	Ki [4] [µM]	EC50 [5] [µM]	EC50 [6] [µM]	Ki [7] [µM]	SMILES	also measured
0.1	> 100	> 100					N[C@H](C[C@H]1CC(C(=O)O)=NO1)C(=O)O	
1.9	> 100	> 100					N[C@@H](C[C@@H]1CC(C(=O)O)=NO1)C(=O)O	
0.51	> 100	> 100					N[C@H](C[C@@H]1CC(C(=O)O)=NO1)C(=O)O	
0.233	> 100	> 100	> 1000	> 1000	> 1000	> 1000	N[C@@]1(C(=O)O)C[C@@H]2C(C(=O)O)=NO[C@@H]2C1	Ki [9]: > 1000 µM; EC50 [10]: > 1000 µM
0.37	> 100	> 100	> 1000		> 1000	94	NC1(C(=O)O)CC2ON=C(C(=O)O)C2C1 (racemic; form 1)	IC50 [12]: 14 µM
0.21	> 100	> 100	> 1000	> 1000	> 1000	> 1000	NC(CC1CC(C(=O)O)=NO1)C(=O)O (racemic; form 1)	Ki [9]: > 1000 µM; EC50 [10]: > 1000 µM; IC50 [12]: 14.2 µM
0.96							NC(CC1CC(C(=O)O)=NO1)C(=O)O (racemic; form 2)	IC50 [12]: 30.5 µM
